# Source: ChEMBL document CHEMBL1156154, “Heterocyclic fused pyridone carboxylic acid M(1) positive allosteric modulators” (Bioorg Med Chem Lett, 2010)
# Active and inactive are the calls of the source. No cut-off for these calls is given here.
# Legend:
# [1] = target: Muscarinic acetylcholine receptor M3 (Homo sapiens) (UniProt P20309); assay: Positive allosteric modulator activity at human muscarinic M3 receptor expressed in CHO cells assessed as effect on acetylcholine-induced intracellular calcium mobilization by FLIPR assay; format: functional, cell-based
# Chain of Muscarinic acetylcholine receptor M3 (Homo sapiens) (P20309 whole entry, looked up): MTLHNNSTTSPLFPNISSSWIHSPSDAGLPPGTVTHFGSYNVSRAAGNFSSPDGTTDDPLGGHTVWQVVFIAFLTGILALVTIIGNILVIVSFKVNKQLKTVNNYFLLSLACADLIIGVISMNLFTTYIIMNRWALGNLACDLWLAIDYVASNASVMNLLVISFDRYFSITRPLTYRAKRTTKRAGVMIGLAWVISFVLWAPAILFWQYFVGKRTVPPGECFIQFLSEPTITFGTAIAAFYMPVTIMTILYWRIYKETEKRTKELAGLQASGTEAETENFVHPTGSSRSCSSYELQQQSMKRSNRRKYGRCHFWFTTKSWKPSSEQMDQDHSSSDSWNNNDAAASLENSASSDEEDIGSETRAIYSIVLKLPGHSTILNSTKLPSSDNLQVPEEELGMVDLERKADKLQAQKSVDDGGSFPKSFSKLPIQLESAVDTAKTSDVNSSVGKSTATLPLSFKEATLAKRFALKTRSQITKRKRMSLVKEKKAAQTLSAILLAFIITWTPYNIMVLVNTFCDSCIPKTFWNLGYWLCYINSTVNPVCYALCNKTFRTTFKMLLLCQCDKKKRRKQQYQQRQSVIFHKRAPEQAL
# [2] = target: T1, Muscarinic acetylcholine receptor M2 (Homo sapiens) (UniProt P08172); assay: Positive allosteric modulator activity at human muscarinic acetylcholine M2 receptor expressed in CHO cells assessed as effect on acetylcholine-induced intracellular calcium mobilization by FLIPR assay; format: functional, cell-based
# T1 sequence (whole entry): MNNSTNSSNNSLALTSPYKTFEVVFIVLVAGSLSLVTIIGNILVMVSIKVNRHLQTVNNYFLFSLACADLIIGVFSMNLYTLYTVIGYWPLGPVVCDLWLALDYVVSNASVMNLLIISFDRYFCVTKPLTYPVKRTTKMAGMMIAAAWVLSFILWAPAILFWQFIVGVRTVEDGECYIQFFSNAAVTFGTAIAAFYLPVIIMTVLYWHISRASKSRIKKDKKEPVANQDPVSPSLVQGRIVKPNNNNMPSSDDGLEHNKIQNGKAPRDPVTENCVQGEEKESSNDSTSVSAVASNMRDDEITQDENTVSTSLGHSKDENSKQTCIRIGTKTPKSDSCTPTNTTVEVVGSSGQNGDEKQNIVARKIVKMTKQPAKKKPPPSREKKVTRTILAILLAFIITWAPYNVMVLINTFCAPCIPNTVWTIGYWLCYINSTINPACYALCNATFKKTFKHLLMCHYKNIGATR
# [3] = target: T2, Muscarinic acetylcholine receptor M1 (Homo sapiens) (UniProt P11229); assay: Positive allosteric modulator activity at human muscarinic M1 receptor expressed in CHO cells assessed as effect on acetylcholine-induced intracellular calcium mobilization by FLIPR assay; format: functional, cell-based
# T2 sequence (whole entry): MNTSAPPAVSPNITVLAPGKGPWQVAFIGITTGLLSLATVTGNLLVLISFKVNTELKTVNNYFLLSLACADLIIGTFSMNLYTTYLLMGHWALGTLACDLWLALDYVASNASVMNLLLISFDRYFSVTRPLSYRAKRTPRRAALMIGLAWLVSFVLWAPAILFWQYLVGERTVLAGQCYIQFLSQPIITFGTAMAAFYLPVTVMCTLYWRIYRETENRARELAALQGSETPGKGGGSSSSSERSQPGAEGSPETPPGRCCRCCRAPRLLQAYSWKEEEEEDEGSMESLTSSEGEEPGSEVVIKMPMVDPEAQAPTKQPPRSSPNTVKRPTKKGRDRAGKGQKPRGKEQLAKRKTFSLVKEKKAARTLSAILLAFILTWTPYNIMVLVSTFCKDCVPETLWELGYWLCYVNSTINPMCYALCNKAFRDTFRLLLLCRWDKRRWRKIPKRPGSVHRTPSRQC
# Outline: (§1)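 CHO cells expressing human M1 were run with an EC20 concentration of acetylcholine. Calcium mobilization was read on a FLIPR384. Potency is reported as the inflection point. Percent max is the compound plus EC20 ACh response relative to the maximal acetylcholine effect.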
# [4] = target: T3, Muscarinic acetylcholine receptor M4 (Homo sapiens) (UniProt P08173); assay: Positive allosteric modulator activity at human muscarinic M4 receptor expressed in CHO cells assessed as effect on acetylcholine-induced intracellular calcium mobilization by FLIPR assay; format: functional, cell-based
# T3 sequence (whole entry): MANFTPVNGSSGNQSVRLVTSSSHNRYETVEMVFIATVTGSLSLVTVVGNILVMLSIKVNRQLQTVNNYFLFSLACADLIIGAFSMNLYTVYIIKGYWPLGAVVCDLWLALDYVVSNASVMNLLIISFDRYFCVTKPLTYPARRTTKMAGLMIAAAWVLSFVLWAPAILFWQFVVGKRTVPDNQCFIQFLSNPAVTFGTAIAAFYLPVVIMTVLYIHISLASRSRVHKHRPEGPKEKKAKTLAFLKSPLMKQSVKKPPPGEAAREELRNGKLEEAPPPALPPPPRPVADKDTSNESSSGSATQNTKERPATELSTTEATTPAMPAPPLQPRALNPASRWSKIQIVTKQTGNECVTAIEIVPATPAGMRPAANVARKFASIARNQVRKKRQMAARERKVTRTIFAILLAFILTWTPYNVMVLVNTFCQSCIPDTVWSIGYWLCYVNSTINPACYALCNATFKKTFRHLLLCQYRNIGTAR
# [5] = Plasma protein binding in rat serum by equilibrium dialysis method
# [6] = Plasma protein binding in human serum by equilibrium dialysis method
# [7] = target: T2, Muscarinic acetylcholine receptor M1 (Homo sapiens); assay: Positive allosteric modulator activity at human muscarinic M1 receptor expressed in CHO cells assessed as effect on acetylcholine-induced intracellular calcium mobilization by FLIPR assay relative to acetylcholine; format: functional, cell-based; outline: as §1
SMILES,Activity [1],Activity [2],IP [3],Activity [4],fraction unbound [5],fraction unbound [6],Emax [7]
O=C(O)c1cn(Cc2ccc(-c3cccnc3)cc2)c2ccsc2c1=O,inactive,inactive,0.57 µM,inactive,,,
O=C(O)c1cn(Cc2ccc(-n3ccnc3)cc2)c2ccsc2c1=O,inactive,inactive,0.24 µM,inactive,0.259,0.199,
O=C(O)c1cn(Cc2ccc(-c3ccsc3)cn2)c2ccsc2c1=O,inactive,inactive,1.66 µM,inactive,,,
O=C(O)c1cn(Cc2ccc(-c3ccccc3)cc2)c2ccsc2c1=O,inactive,inactive,0.15 µM,inactive,0.008,0.013,90%
O=C(O)c1cn(Cc2ccc(-c3ccccc3)cc2)c2cccnc2c1=O,inactive,inactive,1.38 µM,inactive,,,92%
O=C(O)c1cn(Cc2ccc(-c3ccccc3)cc2)c2ncccc2c1=O,inactive,inactive,0.58 µM,inactive,0.003,0.008,56%
Cc1ccnn1-c1ccc(Cn2cc(C(=O)O)c(=O)c3ccncc32)cc1,inactive,inactive,13 µM,inactive,,,
O=C(O)c1cn(Cc2ccc(-c3ccccc3)cc2)c2sccc2c1=O,inactive,inactive,0.37 µM,inactive,0.004,0.007,78%
Cc1cn(-c2ccc(Cn3cc(C(=O)O)c(=O)c4cccnc43)cc2)cn1,inactive,inactive,0.34 µM,inactive,0.052,0.233,
O=C(O)c1cn(Cc2ccc(-c3ccccc3)cc2)c2nccnc2c1=O,inactive,inactive,0.78 µM,inactive,0.023,0.023,96%
O=C(O)c1cn(Cc2ccc(-c3ccnc(Cl)c3)cn2)c2ccsc2c1=O,inactive,inactive,0.81 µM,inactive,,,
O=C(O)c1cn(Cc2ccc(-c3ccccc3)cc2)c2ccncc2c1=O,inactive,inactive,> 100 µM,inactive,,,4%
Cc1cn(-c2ccc(Cn3cc(C(=O)O)c(=O)c4ccncc43)cc2)cn1,inactive,inactive,1.03 µM,inactive,,,
COc1ccc(-c2ccc(Cn3cc(C(=O)O)c(=O)c4sccc43)nc2)cn1,inactive,inactive,2 µM,inactive,,,
O=C(O)c1cn(Cc2ccc(-c3ccccc3)cc2)c2ncncc2c1=O,inactive,inactive,87.2 µM,inactive,,,48%
CN(C)c1ccc(-c2ccc(Cn3cc(C(=O)O)c(=O)c4sccc43)nc2)cn1,inactive,inactive,0.5 µM,inactive,,,
Cn1cc(-c2ccc(Cn3cc(C(=O)O)c(=O)c4sccc43)cc2)cn1,inactive,inactive,0.15 µM,inactive,0.009,0.066,
Cc1ccnn1-c1ccc(Cn2cc(C(=O)O)c(=O)c3cccnc32)cc1,inactive,inactive,17.9 µM,inactive,,,
O=C(O)c1cn(Cc2ccc(-c3cccnc3)cn2)c2ccsc2c1=O,inactive,inactive,1.05 µM,inactive,,,
O=C(O)c1cn(Cc2ccc(-c3ccccc3)cc2)c2cnccc2c1=O,inactive,inactive,0.43 µM,inactive,,,62%
O=C(O)c1cn(Cc2ccc(-n3cccn3)cc2)c2ncccc2c1=O,inactive,inactive,0.81 µM,inactive,0.048,0.061,
Cc1ccn(-c2ccc(Cn3cc(C(=O)O)c(=O)c4sccc43)cc2)n1,inactive,inactive,0.51 µM,inactive,,,
O=C(O)c1cn(Cc2ccc(-c3ccccc3)cc2)c2nnccc2c1=O,inactive,inactive,5.95 µM,inactive,,,34%
O=C(O)c1cn(Cc2ccc(-c3ccccc3)cc2)c2nsnc2c1=O,inactive,inactive,3.5 µM,inactive,,,69%
O=C(O)c1cn(Cc2ccc(-c3ccncc3)cc2)c2ccsc2c1=O,inactive,inactive,0.6 µM,inactive,,,
O=C(O)c1cn(Cc2ccc(-n3cccn3)cc2)c2cnccc2c1=O,inactive,inactive,1.14 µM,inactive,,,
O=C(O)c1cn(Cc2ccc(-c3ccccc3)cc2)c2ccccc2c1=O,inactive,inactive,0.21 µM,inactive,,,92%
Cc1ccn(-c2ccc(Cn3cc(C(=O)O)c(=O)c4cccnc43)cc2)n1,inactive,inactive,0.56 µM,inactive,,0.012,
O=C(O)c1cn(Cc2ccc(-c3ccccc3)cc2)c2csnc2c1=O,inactive,inactive,3.35 µM,inactive,,,76%
Nc1cccc(-c2ccc(Cn3cc(C(=O)O)c(=O)c4sccc43)nc2)c1,inactive,inactive,0.038 µM,inactive,0.099,0.117,
